What all share (type): functional
In one test the test system is MDA-MB-231. The experiment in a line: Growth inhibition of human MDA-MB-231 cells after 48 hrs by SRB assay. The settings on record: for CC50: read-out: LC50 (the source's name). A digest of the protocol: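 Cells were exposed to compound for 48 h, and growth was read by sulforhodamine B staining. TGI (total growth inhibition concentration, μM) was taken from concentration–response curves, n = 3, means ± SEM. MDA-MB-231 cells were grown in IMEM with 10% FBS at 37 °C in 5% CO2.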
On the technique in general: Sulforhodamine B stains cellular protein and so reports cell mass.

For a further test, the system named is BT-549. Kind of test: Growth inhibition of human BT-549 cells after 48 hrs by SRB assay. The settings on record: for CC50: read-out: LC50 (the source's name).
The species entered for test [1] is Homo sapiens. Kind of test: Selectivity index, ratio of TGI for growth inhibitor of human BT-549 to TGI for growth inhibitor of human MDA-MB-231.
In the next test the test system is MDA-MB-157. The experiment in a line: Growth inhibition of human MDA-MB-157 cells after 48 hrs by SRB assay. The following applies: for CC50: read-out: LC50 (the source's name).
A further test deals with HCC1806. Kind of test: Growth inhibition of human HCC1806 cells after 48 hrs by SRB assay. The following applies: for CC50: read-out: LC50 (the source's name).
The next test relates to MDA-MB-468. Kind of test: Growth inhibition of human MDA-MB-468 cells after 48 hrs by SRB assay. The settings on record: for CC50: read-out: LC50 (the source's name).
The next test concerns MDA-MB-453. Kind of test: Growth inhibition of human MDA-MB-453 cells after 48 hrs by SRB assay. The settings on record: for CC50: read-out: LC50 (the source's name).
The species entered for test [2] is Homo sapiens. Kind of test: Selectivity index, ratio of LC50 for growth inhibitor of human MDA-MB-157 to LC50 for growth inhibitor of human MDA-MB-231. In a few lines: (§1)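 Selectivity index is the LC50 of the named TNBC line divided by the LC50 in MDA-MB-231 cells.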
For test [3], the species on record is Homo sapiens. The experiment in a line: Selectivity index, ratio of LC50 for growth inhibitor of human BT-549 to LC50 for growth inhibitor of human MDA-MB-231. In a few lines:
as §1

The species entered for test [4] is Homo sapiens. The experiment in a line: Selectivity index, ratio of LC50 for growth inhibitor of human […] to LC50 for growth inhibitor of human MDA-MB-231. A digest of the protocol: as §1
For test [5], the species on record is Homo sapiens. The experiment in a line: Selectivity index, ratio of LC50 for growth inhibitor of human MDA-MB-468 to LC50 for growth inhibitor of human MDA-MB-231. In a few lines:
as §1

For test [6], the species on record is Homo sapiens. The experiment in a line: Selectivity index, ratio of LC50 for growth inhibitor of human MDA-MB-453 to LC50 for growth inhibitor of human MDA-MB-231. In a few lines:
as §1

Consider `C=CCCCCC(O)/C=C/C#CC#CC(O)CC` (mixture of isomers), for which the TGI in the test with MDA-MB-231 was 4800 nM; with BT-549, over 10000 nM.
On to `C=C[C@@H](O)C#CC#CC/C=C\CCCCCCC`, for which the TGI with MDA-MB-231 was found to be 6000 nM; with BT-549, 9000 nM. For the same compound, in the test filed under Homo sapiens [1], the Selectivity Index was found to be 1.5.
As for `C=CCCCCC/C=C\CC#CC#C[C@@H](O)C=C`, the GI50 in the test with MDA-MB-231 stood at 51 nM; in the test on MDA-MB-157, 59 nM; with BT-549, 220 nM; with HCC1806, 300 nM; in the test on MDA-MB-468, 850 nM; in the test on MDA-MB-453, 2800 nM. In addition, the TGI with MDA-MB-231 was 89 nM; with MDA-MB-157 it was 130 nM; in the test with BT-549 it was 420 nM; with HCC1806 it was 540 nM; with MDA-MB-468, 2000 nM; with MDA-MB-453, over 5000 nM. Further, the CC50 in the test on MDA-MB-231 is 170 nM; with MDA-MB-157 it was 290 nM; in the test on BT-549, 900 nM; in the test with HCC1806, 1200 nM; in the test with MDA-MB-468 it was 4400 nM; in the test with MDA-MB-453 it was over 5000 nM. For the same compound, the RatioLC50 in the test listed under Homo sapiens [2] was 1.7; in the test filed under Homo sapiens [3] it was 5.3; in the test listed under Homo sapiens [4] it was 7.1; in the test listed under Homo sapiens [5], 26; in the test listed under Homo sapiens [6] it was over 29. Moreover, the Selectivity Index in the test listed under Homo sapiens [1] came to 7.3.
For `C=CCCC/C=C\C(C#CC#C[C@H](O)C=C)OC(C)=O` (some centres undefined), the TGI with MDA-MB-231 was found to be 2500 nM; in the test with BT-549, 2000 nM. The Selectivity Index in the test filed under Homo sapiens [1] is 0.8.
Consider `C=CCCC/C=C\[C@H](O)C#CC#C[C@H](O)C=C`, for which the TGI with MDA-MB-231 came to 12000 nM; in the test with BT-549 it was 29000 nM. In addition, the Selectivity Index in the test listed under Homo sapiens [1] came out at 2.4.
`C=CCCCCC(O)/C=C/C#CC#C[C@@H](O)C=C` (mixture of isomers): the TGI is 360 nM in the test with MDA-MB-231 and 4200 nM with BT-549. In addition, the Selectivity Index in the test filed under Homo sapiens [1] stood at 12.
For the compound `C=CCCCC/C=C\CC#CC#C[C@@H](O)C=C`, the GI50 in the test on MDA-MB-231 came to 74 nM; with MDA-MB-157 it was 190 nM; in the test on BT-549, 390 nM; with HCC1806, 390 nM; with MDA-MB-468 it was 1300 nM; with MDA-MB-453, 1700 nM. The TGI in the test with MDA-MB-231 worked out at 120 nM; in the test with MDA-MB-157, 300 nM; with BT-549, 850 nM; with HCC1806, 880 nM; in the test on MDA-MB-468, 3100 nM; with MDA-MB-453, 5100 nM. Moreover, the CC50 stood at 210 nM in the test on MDA-MB-231; 510 nM in the test on MDA-MB-157; 1900 nM in the test with BT-549; 1900 nM with HCC1806; 5400 nM in the test with MDA-MB-468; 9800 nM in the test with MDA-MB-453. Also, the RatioLC50 was found to be 2.4 in the test filed under Homo sapiens [2]; 9 in the test listed under Homo sapiens [3]; 9 in the test listed under Homo sapiens [4]; 26 in the test listed under Homo sapiens [5]; 47 in the test filed under Homo sapiens [6]. In the test listed under Homo sapiens [1], the Selectivity Index was determined as 4.7.
`C=CCCCCCC(O)/C=C/C#CC#CC(O)CC` (mixture of isomers): the TGI with MDA-MB-231 is 4300 nM; in the test with BT-549, over 5000 nM.

One may read the TGI as the concentration giving total growth inhibition. Read a high TGI as less potent growth arrest. As a reminder, the GI50 is the concentration giving 50% growth inhibition. Low readings indicate more potent growth inhibition, high ones less potent growth inhibition.

(Values after ChEMBL document CHEMBL4665845, “CRISPR-Cas9 Genome-Wide Knockout Screen Identifies Mechanism of Selective Activity of Dehydrofalcarinol in Mesenchymal Stem-like Triple-Negative Breast Cancer Cells” (2020).)
